Assay [1] addresses T1, Sodium-dependent dopamine transporter (Homo sapiens, UniProt Q01959). Description: Ratio between [3H]DA reuptake and DAT binding. Type of assay: functional.
Assay [2] concerns the target T1, Sodium-dependent dopamine transporter. Kind of assay: Inhibition of [125I]RTI-55 binding at Dopamine transporter (DAT) expressed in HEK cells. Type of assay: cell-based, HEK293. In a few lines: (§1)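 Membranes from transfected HEK 293 cells (lysed in 2 mM HEPES/1 mM EDTA, pelleted at 30000g, resuspended in 0.32 M sucrose), ~15 μg protein per tube. GF/C filtration, counting. Duplicate competition curves; IC50 converted to Ki by Cheng–Prusoff.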

Assay [3] has as its target T2, Sodium-dependent noradrenaline transporter (Homo sapiens, UniProt P23975). Kind of assay: Inhibition of [125I]RTI-55 binding to norepinephrine transporter (NET) expressed in HEK cells. Type of assay: cell-based, HEK293.
Assay [4] deals with Monoamine transporters; Norepinephrine & dopamine (Homo sapiens) (UniProt Q01959+P23975). Description: selectivity ratio between noradrenaline and dopamine transporter binding. Type of assay: protein assay.
Sequence of Monoamine transporters; Norepinephrine & dopamine (Homo sapiens) (P23975 whole entry, looked up): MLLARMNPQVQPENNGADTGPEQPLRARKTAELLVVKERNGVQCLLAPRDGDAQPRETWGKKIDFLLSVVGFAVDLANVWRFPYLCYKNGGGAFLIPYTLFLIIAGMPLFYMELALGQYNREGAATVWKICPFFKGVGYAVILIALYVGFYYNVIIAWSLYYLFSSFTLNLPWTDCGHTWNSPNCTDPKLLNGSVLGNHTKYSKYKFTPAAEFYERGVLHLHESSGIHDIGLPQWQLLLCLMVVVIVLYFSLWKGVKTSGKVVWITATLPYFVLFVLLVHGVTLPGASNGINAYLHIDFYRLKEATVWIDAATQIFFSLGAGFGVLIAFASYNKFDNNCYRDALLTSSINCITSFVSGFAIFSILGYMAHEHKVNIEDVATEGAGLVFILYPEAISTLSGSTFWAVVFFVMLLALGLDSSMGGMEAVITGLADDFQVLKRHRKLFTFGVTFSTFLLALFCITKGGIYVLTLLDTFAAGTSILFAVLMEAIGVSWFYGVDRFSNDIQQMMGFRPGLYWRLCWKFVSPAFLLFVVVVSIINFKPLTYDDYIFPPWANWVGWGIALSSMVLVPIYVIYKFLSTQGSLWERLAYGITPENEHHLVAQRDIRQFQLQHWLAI
Sequence of Monoamine transporters; Norepinephrine & dopamine (Homo sapiens) (Q01959 whole entry, looked up): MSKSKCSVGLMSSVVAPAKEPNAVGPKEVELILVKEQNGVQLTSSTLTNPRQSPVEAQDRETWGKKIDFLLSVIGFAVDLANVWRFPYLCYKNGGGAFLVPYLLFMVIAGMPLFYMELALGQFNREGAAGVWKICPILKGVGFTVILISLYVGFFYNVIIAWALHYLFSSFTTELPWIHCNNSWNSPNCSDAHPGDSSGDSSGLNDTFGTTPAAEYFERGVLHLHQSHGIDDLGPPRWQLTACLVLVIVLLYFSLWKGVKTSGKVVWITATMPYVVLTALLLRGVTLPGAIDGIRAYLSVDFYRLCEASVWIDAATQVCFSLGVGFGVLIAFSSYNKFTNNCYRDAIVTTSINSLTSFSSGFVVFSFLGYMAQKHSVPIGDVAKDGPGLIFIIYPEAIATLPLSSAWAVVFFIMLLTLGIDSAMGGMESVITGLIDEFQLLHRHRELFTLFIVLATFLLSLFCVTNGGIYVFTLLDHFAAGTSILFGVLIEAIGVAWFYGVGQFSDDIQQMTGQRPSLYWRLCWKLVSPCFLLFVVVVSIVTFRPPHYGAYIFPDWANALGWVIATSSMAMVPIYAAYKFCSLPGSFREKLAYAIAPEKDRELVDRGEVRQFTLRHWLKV
The target in assay [5] is T2, Sodium-dependent noradrenaline transporter. Description: Inhibition of [3H]- NE uptake in HEK cells expressing norepinephrine transporter. Type of assay: functional, cell-based, HEK293.
Assay [6] deals with T3, Sodium-dependent serotonin transporter (Homo sapiens, UniProt P31645). Kind of assay: Inhibition of [125I]RTI-55 binding to serotonin transporter (SERT) expressed in HEK cells. Type of assay: cell-based, HEK293. The method in brief: as §1
Target sequence in this assay (P31645 whole entry): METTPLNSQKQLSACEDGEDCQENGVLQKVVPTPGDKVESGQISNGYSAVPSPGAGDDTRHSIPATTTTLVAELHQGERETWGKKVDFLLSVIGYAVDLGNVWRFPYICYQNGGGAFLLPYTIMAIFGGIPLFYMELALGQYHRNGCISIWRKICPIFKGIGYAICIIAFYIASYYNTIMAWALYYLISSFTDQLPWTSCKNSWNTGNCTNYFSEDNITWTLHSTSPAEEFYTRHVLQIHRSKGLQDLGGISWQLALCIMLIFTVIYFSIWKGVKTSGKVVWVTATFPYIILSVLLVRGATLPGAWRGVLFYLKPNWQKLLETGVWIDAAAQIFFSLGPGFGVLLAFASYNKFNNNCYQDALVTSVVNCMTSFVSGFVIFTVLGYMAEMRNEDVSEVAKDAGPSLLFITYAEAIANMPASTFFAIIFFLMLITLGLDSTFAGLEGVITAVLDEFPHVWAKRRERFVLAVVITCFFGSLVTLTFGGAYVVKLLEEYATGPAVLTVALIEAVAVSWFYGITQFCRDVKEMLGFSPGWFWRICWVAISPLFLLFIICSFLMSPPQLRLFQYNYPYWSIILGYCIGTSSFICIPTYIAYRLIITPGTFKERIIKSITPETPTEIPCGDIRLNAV
The target in assay [7] is T3, Sodium-dependent serotonin transporter. Kind of assay: Ratio between [3H]5-HT reuptake and SERT binding. Type of assay: functional.
Target sequence in this assay (P31645 whole entry, looked up): as the sequence (P31645 whole entry) above
Assay [8] has as its target Monoamine transporters; serotonin & dopamine (Homo sapiens) (UniProt P31645+Q01959). Description: Selectivity ratio between serotonin and dopamine transporters. Type of assay: protein assay.
Assay [9] has as its target T3, Sodium-dependent serotonin transporter. Description: Inhibition of [3H]- 5-HT uptake in HEK cells expressing serotonin transporter. Type of assay: functional, cell-based, HEK293. In a few lines:
(§2)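 Confluent transfected HEK 293 cells washed in PBS, scraped and suspended. Suspension preincubated with drug 10 min at 25 °C in Krebs HEPES, then [3H]DA or [3H]5-HT (20 nM final) added for another 10 min. Ended by filtration onto GF/C filters presoaked in 0.05% poly(ethylenimine), counting. Six drug concentrations, triplicate; IC50 reported.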
Target sequence in this assay (P31645 whole entry): as above

Assay [10] has as its target T1, Sodium-dependent dopamine transporter. Kind of assay: Inhibition of [3H]DA uptake in HEK cells expressing dopamine transporter. Type of assay: functional, cell-based, HEK293. In a few lines:
as §2

Assay [11] deals with T2, Sodium-dependent noradrenaline transporter. Kind of assay: Compound was tested for its affinity by the inhibition of [125I]RTI-55 binding at norepinephrine transporter (NET) transfected in HEK cells. Type of assay: cell-based, HEK293. In a few lines:
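Membranes from HEK 293 cells transfected with NET (lysed in 2 mM HEPES/1 mM EDTA, pelleted at 30000g, resuspended in 0.32 M sucrose), ~15 μg protein, preincubated with drug 10 min. Then [125I]RTI-55 (40–80 pM final) added in Krebs HEPES, 90 min at room temperature in dark. Filtration, counting. Competition in duplicate; IC50 converted to Ki by Cheng–Prusoff. Final DMSO 0.01%.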

From ChEMBL document CHEMBL1132179, “Design, synthesis, and biological evaluation of novel non-piperazine analogues of 1-[2-(diphenylmethoxy)ethyl]- and 1-[2-[bis(4-fluorophenyl)methoxy]ethyl]-4-(3-phenylpropyl)piperazines as dopamine transporter inhibitors” (J Med Chem, 1999) come the findings set out here.

SMILES strings stand for the structures.

T2 sequence (P23975 whole entry): as the sequence (P23975 whole entry, looked up) above
Sequence of Monoamine transporters; serotonin & dopamine (Homo sapiens) (P31645 whole entry, looked up): as the sequence (P31645 whole entry) above
Sequence of Monoamine transporters; serotonin & dopamine (Homo sapiens) (Q01959 whole entry, looked up): as the sequence (Q01959 whole entry, looked up) above
T1 sequence (Q01959 whole entry): as the sequence (Q01959 whole entry, looked up) above

With `CN(CCOC(c1ccc(F)cc1)c1ccc(F)cc1)CCN(C)CCOC(c1ccc(F)cc1)c1ccc(F)cc1`, the Ratio was 32.4 in assay [1] and over 13 in assay [7]. The Ki amounted to 26 nM in assay [2], 261 nM in [3] and 770 nM in assay [6]. Also, the Selectivity ratio was found to be 10.2 in assay [4] and 30.1 in assay [8]. For the same compound, the IC50 in assay [5] is 2600 nM; in [9], over 10000 nM; in assay [10] it was 830 nM.

As for `O=C(CCc1ccccc1)NCCNCCOC(c1ccc(F)cc1)c1ccc(F)cc1`, the Ratio stood at 1.8 in assay [1] and 2.2 in [7]. For the same compound, the Ki in [2] stood at 51 nM; in assay [3], 545 nM; in assay [6], 523 nM. The results for the Selectivity ratio in [4] and in assay [8] were 10.7 and 10.3, respectively. Besides, the IC50 came out at 205 nM in assay [5], 1140 nM in assay [9] and 90 nM in [10].

In the case of `CN(CCCc1ccccc1)CCCN(C)CCOC(c1ccccc1)c1ccccc1`, the Ratio in assay [1] was determined as 1.9; in assay [7], 3.9. Moreover, the Ki in assay [2] worked out at 122 nM; in assay [3], 30 nM; in assay [6], 438 nM. The Selectivity ratio in [4] stood at 0.2; in assay [8] it was 3.6. In addition, the values for the IC50 in [5], in assay [9] and in [10] were 143 nM, 1700 nM and 237 nM, respectively.

With `O=C(/C=C/c1ccc(Br)cc1)NCCNCCOC(c1ccc(F)cc1)c1ccc(F)cc1`, the Ratio in assay [1] is 2.7; in assay [7], 7.6. Moreover, the Ki in assay [2] is 510 nM; in assay [3], 1760 nM; in assay [6], 590 nM. The figures for the Selectivity ratio in assay [4] and in assay [8] were 3.5 and 1.2, respectively. The results for the IC50 in assay [5], in assay [9] and in [10] were over 10000 nM, 4500 nM and 1380 nM, respectively.

With `CN(CCOC(c1ccccc1)c1ccccc1)CCN(C)CCc1ccc(F)cc1`, the values for the Ratio in [1] and in assay [7] were 4 and 1.9, respectively. For the same compound, the Ki in assay [2] is 30 nM; in [3], 370 nM; in assay [6], 550 nM. For the same compound, the Selectivity ratio in assay [4] came to 12.3; in assay [8] it was 18.3. For the same compound, the values for the IC50 in assay [5], in [9] and in assay [10] were 279 nM, 1050 nM and 119 nM, respectively.

Turning to `CN(CCCN(C)CCc1ccccc1)CCOC(c1ccccc1)c1ccccc1`, the Ratio in assay [1] and in assay [7] was 1.1 in each case. Moreover, the figures for the Ki in assay [2], in [3] and in assay [6] were 322 nM, 194 nM and 1530 nM, respectively. For the same compound, the Selectivity ratio came to 0.6 in assay [4] and 4.7 in [8]. The IC50 was 210 nM in [5], 1700 nM in assay [9] and 349 nM in assay [10].

As for `O=C(Cc1ccccc1)NCCNCCOC(c1ccc(F)cc1)c1ccc(F)cc1`, the values for the Ratio in assay [1] and in [7] were 1.5 and 2.3, respectively. Further, the Ki in assay [2] stood at 54 nM; in assay [3], 604 nM; in [6], 556 nM. Besides, the figures for the Selectivity ratio in assay [4] and in assay [8] were 11.2 and 10.3, respectively. Also, the results for the IC50 in [5], in [9] and in assay [10] were 399 nM, 1300 nM and 80 nM, respectively.

On to `O=C(Cc1ccccc1)NCCCNCCOC(c1ccc(F)cc1)c1ccc(F)cc1`, for which the Ratio in assay [1] is 1.2; in [7], 1.1. The values for the Ki in assay [2], in assay [3] and in [6] were 61 nM, 477 nM and 1150 nM, respectively. Also, the Selectivity ratio was found to be 7.8 in [4] and 18.8 in assay [8]. The IC50 is 192 nM in assay [5], 1230 nM in [9] and 73 nM in assay [10].

Take `O=C(Cc1ccc(F)cc1)NCCNCCOC(c1ccc(F)cc1)c1ccc(F)cc1`: the Ratio in [1] amounted to 0.9; in assay [7], 5.7. Besides, the Ki is 54 nM in [2], 844 nM in assay [3] and 351 nM in assay [6]. Further, the values for the Selectivity ratio in [4] and in assay [8] were 15.6 and 6.5, respectively. The IC50 in assay [5] amounted to 299 nM; in [9], 1990 nM; in [10], 47 nM.

Consider `O=C1CN(CCc2ccccc2)CCN1CCOC(c1ccc(F)cc1)c1ccc(F)cc1`, for which the Ratio is over 1.7 in [1] and over 34.5 in [7]. Further, the figures for the Ki in assay [2], in [3] and in [6] were 1430 nM, 7050 nM and 114 nM, respectively. In addition, the Selectivity ratio in [4] is 4.9; in [8] it was 0.1. Moreover, the IC50 in [5] is over 10000 nM; in assay [9], 3940 nM; in assay [10], over 10000 nM.

As to `O=C1CN(CCOC(c2ccccc2)c2ccccc2)CCN1CCCc1ccccc1`, the Ratio in [1] is over 1.2; in assay [7], over 1.7. Besides, the Ki in [2] was 8200 nM; in assay [11], 5850 nM; in assay [6], 5900 nM. The Selectivity ratio in assay [4] was 1; in assay [8], 0.7. Further, the IC50 in [5], in assay [9] and in assay [10] was over 10 nM in each case.

Take `Fc1ccc(C(OCCNCCCNCCc2ccccc2)c2ccc(F)cc2)cc1`: the Ratio in assay [1] is 2.4; in assay [7], 2. In addition, the Ki in [2] is 28 nM; in assay [3], 82 nM; in [6], 125 nM. Also, the Selectivity ratio in assay [4] stood at 2.9; in [8] it was 4.5. The concentration for half-maximal inhibition (IC50) in [5] was found to be 116 nM; in [9], 249 nM; in assay [10], 68 nM.

Usually Ki stands for the equilibrium dissociation constant of an inhibitor or competing ligand from its target. Read a low Ki as higher affinity. The term IC50 denotes the concentration that inhibits the measured activity by half. A lower IC50 goes with greater potency.
